ChEMBL document CHEMBL1143979, “1-, 3- and 8-substituted-9-deazaxanthines as potent and selective antagonists at the human A2B adenosine receptor” (Bioorg Med Chem, 2008)
pKi: −log10 of the molar value. Where “and” joins values, the source holds several entries; their conditions need not be identical. Identical values can stand only once.

What was measured:
Adenosine receptor A2b = molecular target: T1, Adenosine receptor A2b (Homo sapiens, UniProt P29275); assay: Displacement of [3H]DPCPX from human adenosine A2B receptor expressed in HEK293 cells; assay type: cell-based; details: for Ki: read-out: Log Ki (converted); for pKi: read-out: Ki
T1 sequence (P29275 whole entry): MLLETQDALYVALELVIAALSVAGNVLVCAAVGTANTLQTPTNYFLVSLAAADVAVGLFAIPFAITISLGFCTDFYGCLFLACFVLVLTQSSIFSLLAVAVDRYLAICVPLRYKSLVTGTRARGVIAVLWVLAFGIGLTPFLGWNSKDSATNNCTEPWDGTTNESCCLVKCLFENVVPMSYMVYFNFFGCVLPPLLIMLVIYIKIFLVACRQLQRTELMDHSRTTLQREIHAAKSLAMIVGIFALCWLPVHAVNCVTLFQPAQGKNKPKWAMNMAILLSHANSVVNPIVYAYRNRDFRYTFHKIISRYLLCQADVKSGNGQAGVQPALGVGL

Adenosine receptor A2a = Adenosine receptor A2a (Homo sapiens, UniProt P29274); assay: Displacement of [3H]ZM-241385 from human adenosine A2A receptor expressed in CHO cells; assay type: cell-based
Adenosine receptor A2a, sequence (P29274 whole entry): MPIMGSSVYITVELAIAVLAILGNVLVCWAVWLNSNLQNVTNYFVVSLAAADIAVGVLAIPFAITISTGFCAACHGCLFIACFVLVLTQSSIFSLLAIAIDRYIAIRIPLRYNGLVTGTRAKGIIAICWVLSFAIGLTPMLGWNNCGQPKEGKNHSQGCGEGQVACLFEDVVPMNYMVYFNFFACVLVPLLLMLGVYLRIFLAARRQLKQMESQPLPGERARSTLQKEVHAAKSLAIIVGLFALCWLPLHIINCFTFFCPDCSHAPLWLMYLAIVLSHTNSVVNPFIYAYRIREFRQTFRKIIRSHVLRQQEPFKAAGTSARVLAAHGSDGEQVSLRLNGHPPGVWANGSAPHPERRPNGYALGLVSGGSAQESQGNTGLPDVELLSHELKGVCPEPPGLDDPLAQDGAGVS
Procedure, shortened: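 Competition binding at cloned human receptors: [3H]DPCPX for A1 and A2B, [3H]ZM241385 for A2A, [3H]NECA for A3. Screening compounds are reported as % radioligand displacement at one concentration. SEM below 10%.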

Homo sapiens = species: Homo sapiens; assay: Selectivity index, ratio for human adenosine A2A receptor to human adenosine A2B receptor

SMILES | Ki (Adenosine receptor A2b) | pKi (Adenosine receptor A2a) | Ratio (Homo sapiens) | pKi (Adenosine receptor A2b)
CCCn1c(=O)c2[nH]c(-c3ccc(OCC(=O)N4CCN(C(=O)OCc5ccccc5)CC4)cc3)cc2n(CCC)c1=O | 38.9 nM | 6.82 | 3.9 | 
CCCn1c(=O)n(C)c(=O)c2[nH]c(-c3ccc(OC(C)(C)C(=O)N4CCN(c5ccccc5)CC4)cc3)cc21 | 4.17 nM | 6.25 | 135 | 
CCCn1c(=O)c2[nH]c(-c3ccc(OCC(=O)N4CCN(c5ccccc5Cl)CC4)cc3)cc2n(CCC)c1=O | 6.92 nM | 7.42 | 5.5 | 
Cn1c(=O)c2[nH]c(-c3ccc(OCC(=O)N4CCN(c5ccc(C(F)(F)F)cc5)CC4)cc3)cc2n(C)c1=O | 4.17 nM | 6.88 | 31.6 | 
Cn1c(=O)c2[nH]c(-c3ccc(OCC(=O)N4CCN(c5ccc(O)cc5)CC4)cc3)cc2n(C)c1=O | 27.5 nM | 6.21 | 22 | 
CCCn1c(=O)c2[nH]c(-c3ccc(OCC(=O)N4CCN(c5cccc(Cl)c5)CC4)cc3)cc2n(CCC)c1=O |  | 6.94 | 75.9 | 8.82
CCCn1c(=O)n(C)c(=O)c2[nH]c(-c3ccc(OCC(=O)N4CCC(c5ccc(OC)cc5)CC4)cc3)cc21 | 9.12 nM | 6.40 | 43.7 | 
O=C(COc1ccc(-c2cc3c([nH]2)c(=O)n(CC2CC2)c(=O)n3CC2CC2)cc1)N1CCN(c2ccccc2)CC1 | 11.7 nM | 7.31 | 4.2 | 
Cn1c(=O)c2[nH]c(-c3ccc(OCC(=O)N4CCN(c5ncccn5)CC4)cc3)cc2n(C)c1=O | 13.5 nM | 6.38 | 30.9 | 
CCCn1c(=O)c2[nH]c(-c3ccc(OCC(=O)N4CCC(c5ccccc5)CC4)cc3)cc2n(CCC)c1=O | 20.9 nM | 6.23 | 28.2 | 
CCCn1c(=O)n(C)c(=O)c2[nH]c(-c3ccc(OCC(=O)N4CCN(c5nc6ccc(Cl)cc6s5)CC4)cc3)cc21 | 5.75 nM | 6.20 | 106 | 
Cn1c(=O)c2[nH]c(-c3ccc(OCC(=O)N4CCN(c5ccccc5Cl)CC4)cc3)cc2n(C)c1=O | 6.31 nM | 6.45 | 56 | 
Cn1c(=O)c2[nH]c(-c3ccc(OCC(=O)N4CCC(C(=O)c5ccc(F)cc5)CC4)cc3)cc2n(C)c1=O | 11.2 nM | 6.52 | 26.9 | 
CC(Oc1ccc(-c2cc3c([nH]2)c(=O)n(C)c(=O)n3C)cc1)C(=O)N1CCN(c2ccccc2Cl)CC1 (stereo not drawn) | 70.8 nM | 6.13 | 10.5 | 
Cn1c(=O)c2[nH]c(-c3ccc(OCC(=O)N4CCN(c5ccc(Cl)cc5)CC4)cc3)cc2n(C)c1=O | 3.39 nM | 6.40 | 117 | 
CCCn1c(=O)c2[nH]c(-c3ccc(OCC(=O)N4CCN(c5ccccc5Cl)CC4)cc3)cc2n(C)c1=O | 69.2 nM | 6.65 | 3.2 | 
COc1cc(-c2cc3c([nH]2)c(=O)n(C)c(=O)n3C)ccc1OCC(=O)N1CCN(c2ccccc2)CC1 | 57.5 nM | 5.84 | 25.1 | 
CCCn1c(=O)c2[nH]c(-c3ccc(OCC(=O)N4CCN(Cc5ccccc5)CC4)cc3)cc2n(CCC)c1=O | 6.17 nM | 6.59 | 41.7 | 
Cn1c(=O)c2[nH]c(-c3ccc(OCC(=O)N4CCN(Cc5ccccc5)CC4)cc3)cc2n(C)c1=O | 53.7 nM | 5.81 | 28.8 | 
CCCn1c(=O)c2[nH]c(-c3ccc(OCC(=O)N4CCN(c5c(Cl)cncc5Cl)CC4)cc3)cc2n(CCC)c1=O | 7.59 nM | 7.13 | 9.8 | 
CCCn1c(=O)n(C)c(=O)c2[nH]c(-c3ccc(OCC(=O)N4CCc5ccccc5C4)cc3)cc21 | 14.5 nM and 7.24 nM | 6.68 and 6.00 |  | 
COCCn1c(=O)c2[nH]c(-c3ccc(OCC(=O)N4CCN(c5ccccc5)CC4)cc3)cc2n(CCOC)c1=O | 4.9 nM | 6.40 | 81 | 
CCCn1c(=O)c2[nH]c(-c3ccc(OCC(=O)N4CCN(c5ccc(C(F)(F)F)cc5)CC4)cc3)cc2n(CCC)c1=O | 4.17 nM | 6.76 | 41.7 | 
CCCn1c(=O)c2[nH]c(-c3ccc(OCC(=O)N4CCN(c5ccccc5)CC4)cc3)cc2n(CCC)c1=O | 4.79 nM | 6.79 | 33.8 | 
Cn1c(=O)c2[nH]c(-c3ccc(OCC(=O)N4CCN(c5ccc(C#N)cc5)CC4)cc3)cc2n(C)c1=O | 6.31 nM | 6.45 | 56 | 
CCCn1c(=O)c2[nH]c(-c3ccc(OCC(=O)N4CCN(C(=O)Oc5ccccc5)CC4)cc3)cc2n(CCC)c1=O | 20.4 nM | 6.81 | 7.6 | 
Cn1c(=O)c2[nH]c(-c3ccc(OCC(=O)N4CCN(c5ccc(F)cc5)CC4)cc3)cc2n(C)c1=O | 9.55 nM | 6.49 | 33.8 | 

SMILES | Ki (Adenosine receptor A2b) | pKi (Adenosine receptor A2a) | Ratio (Homo sapiens) | pKi (Adenosine receptor A2b)
CCCn1c(=O)n(C)c(=O)c2[nH]c(-c3ccc(OCC(=O)N4CCN(c5cccc(Cl)c5)CC4)cc3)cc21 | 6.03 nM | 6.32 | 79 | 
CCCn1c(=O)c2[nH]c(-c3ccc(OC(C)C(=O)N4CCN(c5ccccc5)CC4)cc3)cc2n(CCC)c1=O (stereo not drawn) | 6.61 nM | 6.62 | 36.3 | 
CCCn1c(=O)c2[nH]c(-c3ccc(OCC(=O)N4CCN(C(c5ccccc5)c5ccccc5)CC4)cc3)cc2n(CCC)c1=O | 51.3 nM | 5.80 | 30.9 | 
CCCn1c(=O)n(C)c(=O)c2[nH]c(-c3ccc(OCC(=O)N4CCN(c5ccccc5)CC4)cc3)cc21 | 25.7 nM | 6.15 | 27.5 | 
CCCn1c(=O)c2[nH]c(-c3ccc(OCC(=O)N4CCC(c5ccccc5)(c5ccccc5)CC4)cc3)cc2n(CCC)c1=O | 21.4 nM | 5.98 | 40.7 | 
COc1ccc(N2CCN(C(=O)COc3ccc(-c4cc5c([nH]4)c(=O)n(C)c(=O)n5C)cc3)CC2)cc1 | 13.2 nM | 6.77 | 12.9 | 
O=C(COc1ccc(-c2cc3c([nH]2)c(=O)n(CC2CC2)c(=O)n3CC2CC2)cc1)N1CCc2ccccc2C1 | 9.55 nM | 6.62 | 25 | 
CN1CCN(C(=O)COc2ccc(-c3cc4c([nH]3)c(=O)n(C)c(=O)n4C)cc2)CC1 | 174 nM | 6.10 | 4.05 | 
COc1cc(-c2cc3c([nH]2)c(=O)n(C)c(=O)n3C)ccc1OCC(=O)N1CCc2ccccc2C1 | 170 nM | 5.17 | 39 | 
COc1ccc(C2CCN(C(=O)COc3ccc(-c4cc5c([nH]4)c(=O)n(C)c(=O)n5C)cc3OC)CC2)cc1 | 30.9 nM | 6.06 | 28.2 | 
Cc1ccc(N2CCN(C(=O)C(C)Oc3ccc(-c4cc5c([nH]4)c(=O)n(C)c(=O)n5C)cc3)CC2)cc1 (stereo not drawn) |  | 6.41 | 213 | 8.70
CCCn1c(=O)c2[nH]c(-c3ccc(OCC(=O)N4CCC(O)(c5ccccc5)CC4)cc3)cc2n(CCC)c1=O | 13.5 nM | 5.94 | 85.1 | 
CCn1c(=O)c2[nH]c(-c3ccc(OCC(=O)N4CCN(c5ccccc5)CC4)cc3)cc2n(CC)c1=O | 25.7 nM | 6.16 | 26.9 | 
Cn1c(=O)c2[nH]c(-c3ccc(OCC(=O)N4CCC(O)(c5ccc(Cl)cc5)CC4)cc3)cc2n(C)c1=O | 2.88 nM | 6.49 | 112 | 
CCCn1c(=O)c2[nH]c(-c3ccc(OC(C)C(=O)N4CCc5ccccc5C4)cc3)cc2n(CCC)c1=O (stereo not drawn) | 4.68 nM | 6.80 | 33.9 | 
Cn1c(=O)c2[nH]c(-c3ccc(OCC(=O)N4CCN(c5cccc(Cl)c5)CC4)cc3)cc2n(C)c1=O |  | 6.81 | 55 | 8.52
CCCn1c(=O)n(C)c(=O)c2[nH]c(-c3ccc(OCC(=O)N4CCN(c5ccccc5Cl)CC4)cc3)cc21 | 14.8 nM | 5.96 | 74.1 | 
Cn1c(=O)c2[nH]c(-c3ccc(OCC(=O)N4CCN(c5ccc(Br)cc5)CC4)cc3)cc2n(C)c1=O | 3.47 nM | 6.94 | 33.1 | 
CCCn1c(=O)n(C)c(=O)c2[nH]c(-c3ccc(OCC(=O)N4CCC(c5ccccc5)CC4)cc3)cc21 |  | 5.99 | 398 | 8.60
CCCn1c(=O)n(C)c(=O)c2[nH]c(-c3ccc(OCC(=O)N4CCC(c5ccccc5OC)CC4)cc3)cc21 | 6.17 nM | 6.39 | 66.1 | 
Cn1c(=O)c2[nH]c(-c3ccc(OC(C)(C)C(=O)N4CCN(c5ccccc5)CC4)cc3)cc2n(C)c1=O | 31.6 nM | 6.76 | 5.49 | 
COc1ccccc1N1CCN(C(=O)COc2ccc(-c3cc4c([nH]3)c(=O)n(C)c(=O)n4C)cc2)CC1 | 51.3 nM | 5.63 | 45.7 | 
CCCn1c(=O)c2[nH]c(-c3ccc(OCC(=O)N4CCN(c5ccccc5)CC4)cc3)cc2n(C)c1=O | 13.2 nM | 6.50 | 24 | 
CC(Oc1ccc(-c2cc3c([nH]2)c(=O)n(C)c(=O)n3C)cc1)C(=O)N1CCN(c2ccccc2)CC1 (stereo not drawn) | 20.4 nM | 6.45 | 17.4 | 
Cn1c(=O)c2[nH]c(-c3ccc(OCC(=O)N4CCC(c5ccccc5)CC4)cc3)cc2n(C)c1=O | 12.3 nM | 6.10 | 64.6 | 
CCCn1c(=O)c2[nH]c(-c3ccc(OCC(=O)N4CCc5ccccc5C4)cc3)cc2n(CCC)c1=O | 2.29 nM | 7.03 | 40.7 | 
